Data reported in ChEMBL document CHEMBL1155898 (J Med Chem, 2008).
Activity calls are given as the source filed them.

Tests used:
[1] = Displacement of [3H]flumazenil from CBR in bovine cortical membrane; type: cell membranes, Bos taurus
How it was run: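 Bovine or human cortical membranes washed free of endogenous GABA. […] Nonspecific binding with 10 µM diazepam. At least six concentrations over 3 log units, DMSO 2%. IC50 converted to Ki by Cheng-Prusoff (Kd 0.85 nM bovine, 0.91 nM human). Ki is the mean of three determinations.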

[2] = Displacement of [3H]flumazenil from CBR in human cortical membrane; type: cell membranes
How it was run: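 Bovine or human cortical membranes washed free of endogenous GABA. Nonspecific binding with 10 µM diazepam. At least six concentrations over 3 log units, DMSO 2%. Ki is the mean of three determinations.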

Homo sapiens [3] = organism: Homo sapiens; experiment: Ratio of Ki for human CBR in absence of GABA to Ki for human CBR in presence of 50 uM GABA
Bos taurus [4] = organism: Bos taurus; experiment: Ratio of Ki for bovine CBR in absence of GABA to Ki for bovine CBR in presence of 50 uM GABA
Mus musculus [5] = experiment: Effect on learning and memory performance in CD1 albino mouse assessed as training session latency at 1 mg/kg, ip by passive avoidance test; type: functional; settings: route intraperitoneal
How it was run: (§1)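 Mice dosed po or ip in 1% CMC (10 mL/kg). Step-through passive avoidance in a two-compartment box (lit and dark, joined by guillotine door); latencies recorded in training and retention sessions. At least 15-20 mice per group; ANOVA/Fisher PLSD versus CMC controls.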

Mus musculus [6] = experiment: Effect on ethanol-induced sleep in CD1 albino mouse time assessed as endurance time 1 mg/kg, ip; type: functional; settings: route intraperitoneal
How it was run: (§2)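 Mice dosed po or ip in 1% CMC (10 mL/kg). Ethanol 4 g/kg ip given 30 min later. Sleep time taken as duration of loss of righting reflex, cut-off 210 min. At least 15-20 mice per group; ANOVA/Fisher PLSD.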

Mus musculus [7] = experiment: Antianxiety activity in CD1 albino mouse assessed as time spent in light at 1 mg/kg, ip by light-dark box method; type: functional; settings: route intraperitoneal
How it was run: (§3)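 Male CD-1 mice given drug po or ip in 1% CMC at 10 mL/kg. Light/dark box: number of transfers between compartments and time spent in the lit side recorded. At least 15-20 mice per group; ANOVA/Fisher PLSD versus vehicle.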

Mus musculus [8] = experiment: Anticonvulsant activity in CD1 albino mouse assessed as pentylenetetrazole-induced convulsion latency time at 1 mg/kg, ip; type: functional, organism-based; design: dose 1 mg/kg
How it was run: (§4)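 Mice dosed po or ip in 1% CMC (10 mL/kg). Pentylenetetrazole 90 mg/kg sc given 30 min later; clonic generalized convulsions observed over 30 min. ANOVA/Fisher PLSD versus vehicle controls.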

Mus musculus [9] = experiment: Effect on ethanol-induced sleep in CD1 albino mouse assessed as induction time 1 mg/kg, ip; type: functional; settings: route intraperitoneal; how it was run: as §2
Mus musculus [10] = experiment: Anticonvulsant activity in CD1 albino mouse assessed as pentylenetetrazole-induced death latency time at 1 mg/kg, ip; type: functional, organism-based; design: dose 1 mg/kg; how it was run: as §4
Mus musculus [11] = experiment: Effect on learning and memory performance in CD1 albino mouse assessed as retention session latency at 1 mg/kg, ip by passive avoidance test; type: functional; settings: route intraperitoneal; how it was run: as §1
Bos taurus [12] = organism: Bos taurus; experiment: Displacement of [3H]flumazenil from CBR in bovine cortical membrane at 10 uM; type: cell membranes
Rattus norvegicus [13] = organism: Rattus norvegicus; experiment: Inverse agonist activity at CBR in Sprague-Dawley rat brain cortex assessed as decrease in chloride influx; type: functional
Rattus norvegicus [14] = organism: Rattus norvegicus; experiment: Agonist activity at CBR in Sprague-Dawley rat brain cortex assessed as increase in chloride influx; type: functional, tissue-based
Homo sapiens [15] = organism: Homo sapiens; experiment: Displacement of [3H]flumazenil from CBR in human cortical membrane at 10 uM; type: cell membranes
Mus musculus [16] = experiment: Antianxiety activity in CD1 albino mouse assessed as number of crosses at 0.3 mg/kg, po by light-dark box method; type: functional; how it was run: as §3
Mus musculus [17] = experiment: Antianxiety activity in CD1 albino mouse assessed as number of crosses at 1 mg/kg, po by light-dark box method; type: functional; how it was run: as §3
Mus musculus [18] = experiment: Anticonvulsant activity in CD1 albino mouse assessed as pentylenetetrazole-induced death latency time at 3 mg/kg, po by; type: functional; how it was run: as §4
Mus musculus [19] = experiment: Antianxiety activity in CD1 albino mouse assessed as number of crosses at 6.5 mg/kg, po by light-dark box method; type: functional; how it was run: as §3
Mus musculus [20] = experiment: Effect on ethanol-induced sleep in CD1 albino mouse assessed as endurance time 12.5 mg/kg, po; type: functional; how it was run: as §2
Mus musculus [21] = experiment: Anticonvulsant activity in CD1 albino mouse assessed as pentylenetetrazole-induced death latency time at 6.5 mg/kg, po; type: functional; how it was run: as §4
Mus musculus [22] = experiment: Effect on learning and memory performance in CD1 albino mouse assessed as training session latency at 12.5 mg/kg, po by passive avoidance test; type: functional; how it was run: as §1
Mus musculus [23] = experiment: Effect on ethanol-induced sleep in CD1 albino mouse assessed as induction time 12.5 mg/kg, po; type: functional; how it was run: as §2
Mus musculus [24] = experiment: Effect on ethanol-induced sleep in CD1 albino mouse assessed as induction time at 3 mg/kg, po; type: functional; how it was run: as §2
Mus musculus [25] = experiment: Toxic myorelaxant activity in CD1 albino mouse assessed as number of falls in 30 secs at 6.5 mg/kg, po after 30 mins by rotarod test; type: toxicity, organism-based; design: dose 6.5 mg/kg, route oral; settings: in vivo
How it was run: (§5)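 Male CD-1 mice, dosed po or ip in 1% CMC (10 mL/kg). Rota-rod at 16 rpm; falls counted over 30 s, 30 min after dosing. At least 15-20 mice per group; ANOVA with Fisher PLSD versus CMC/saline controls.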

Mus musculus [26] = experiment: Effect on learning and memory performance in CD1 albino mouse assessed as retention session latency at 12.5 mg/kg, po by passive avoidance test; type: functional; how it was run: as §1
Mus musculus [27] = experiment: Antianxiety activity in CD1 albino mouse assessed as time spent in light at 1 mg/kg, po by light-dark box method; type: functional; how it was run: as §3
Mus musculus [28] = experiment: Antianxiety activity in CD1 albino mouse assessed as time spent in light at 3 mg/kg, po by light-dark box method; type: functional; how it was run: as §3
Mus musculus [29] = experiment: Effect on learning and memory performance in CD1 albino mouse assessed as training session latency at 6.5 mg/kg, po by passive avoidance test; type: functional; how it was run: as §1
Mus musculus [30] = experiment: Toxic myorelaxant activity in CD1 albino mouse assessed as number of falls in 30 secs at 3 mg/kg, po after 30 mins by rotarod test; type: toxicity, organism-based; design: dose 3 mg/kg, route oral; settings: in vivo; how it was run: as §5
Mus musculus [31] = experiment: Anticonvulsant activity in CD1 albino mouse assessed as pentylenetetrazole-induced death latency time at 12.5 mg/kg, po; type: functional; how it was run: as §4
Mus musculus [32] = experiment: Toxic myorelaxant activity in CD1 albino mouse assessed as number of falls in 30 secs at 0.3 mg/kg, po after 30 mins by rotarod test; type: toxicity, organism-based; design: dose 0.3 mg/kg, route oral; settings: in vivo; how it was run: as §5
Mus musculus [33] = experiment: Effect on ethanol-induced sleep in CD1 albino mouse assessed as induction time 6.5 mg/kg, po; type: functional; how it was run: as §2
Mus musculus [34] = experiment: Effect on ethanol-induced sleep in CD1 albino mouse time assessed as endurance time 6.5 mg/kg, po; type: functional; how it was run: as §2
Mus musculus [35] = experiment: Antianxiety activity in CD1 albino mouse assessed as number of crosses at 12.5 mg/kg, po by light-dark box method; type: functional; how it was run: as §3
Mus musculus [36] = experiment: Effect on ethanol-induced sleep in CD1 albino mouse time assessed as endurance time 3 mg/kg, po; type: functional; how it was run: as §2
Mus musculus [37] = experiment: Effect on learning and memory performance in CD1 albino mouse assessed as retention session latency at 6.5 mg/kg, po by passive avoidance test; type: functional; how it was run: as §1
Mus musculus [38] = experiment: Antianxiety activity in CD1 albino mouse assessed as time spent in light at 0.3 mg/kg, po by light-dark box method; type: functional; how it was run: as §3
Mus musculus [39] = experiment: Toxic myorelaxant activity in CD1 albino mouse assessed as number of falls in 30 secs at 1 mg/kg, po after 30 mins by rotarod test; type: toxicity, organism-based; design: dose 1 mg/kg, route oral; settings: in vivo; how it was run: as §5
Mus musculus [40] = experiment: Antianxiety activity in CD1 albino mouse assessed as number of crosses at 3 mg/kg, po by light-dark box method; type: functional; how it was run: as §3
Mus musculus [41] = experiment: Anticonvulsant activity in CD1 albino mouse assessed as pentylenetetrazole-induced convulsion latency time at 12.5 mg/kg, po; type: functional; how it was run: as §4
Mus musculus [42] = experiment: Effect on learning and memory performance in CD1 albino mouse assessed as retention session latency at 3 mg/kg, po by passive avoidance test; type: functional; how it was run: as §1
Mus musculus [43] = experiment: Antianxiety activity in CD1 albino mouse assessed as time spent in light at 6.5 mg/kg, po by light-dark box method; type: functional; how it was run: as §3
Mus musculus [44] = experiment: Toxic myorelaxant activity in CD1 albino mouse assessed as number of falls in 30 secs at 12.5 mg/kg, po after 30 mins by rotarod test; type: toxicity, organism-based; design: dose 12.5 mg/kg, route oral; settings: in vivo; how it was run: as §5
Mus musculus [45] = experiment: Anticonvulsant activity in CD1 albino mouse assessed as pentylenetetrazole-induced convulsion latency time at 6.5 mg/kg, po; type: functional; how it was run: as §4
Mus musculus [46] = experiment: Antianxiety activity in CD1 albino mouse assessed as time spent in light at 12.5 mg/kg, po by light-dark box method; type: functional; how it was run: as §3
Mus musculus [47] = experiment: Anticonvulsant activity in CD1 albino mouse assessed as pentylenetetrazole-induced convulsion latency time at 3 mg/kg, po; type: functional; how it was run: as §4
Mus musculus [48] = experiment: Effect on learning and memory performance in CD1 albino mouse assessed as training session latency at 3 mg/kg, po by passive avoidance test; type: functional; how it was run: as §1

CCOC(=O)c1ncn2c1CN=C(c1ccc([N+](=O)[O-])cc1)c1ccccc1-2
IC50 [1]: 1.8 nM

CCOC(=O)c1ncn2c1CN(C)C(=O)c1cc(F)ccc1-2 [FLUMAZENIL]
Ki [1]: 1.9 nM

CN1C(=O)CN=C(c2ccccc2F)c2cc([N+](=O)[O-])ccc21 [FLUNITRAZEPAM]
Ki [2]: 6.5 nM
Ratio Ki (Homo sapiens [3]): 1.6
Ki [1]: 5.17 nM
Ratio Ki (Bos taurus [4]): 1.68

CN1C(=O)CN=C(c2ccccc2)c2cc(Cl)ccc21 [DIAZEPAM]
Time (Mus musculus [5]): 20.9 s
Time (Mus musculus [6]): >210 min
Time (Mus musculus [7]): 175.3 s
Activity (Mus musculus [8]): inactive
Time (Mus musculus [9]): 4.6 min
Activity (Mus musculus [10]): inactive
Time (Mus musculus [11]): 52.3 s

CCOC(=O)c1ncn2c1CN=C(c1ccc([N+](=O)[O-])cc1)c1cc(F)ccc1-2
Activity (Bos taurus [12]): > 80%
Ki [2]: 20 nM
Ratio Ki (Homo sapiens [3]): 0.86
Ki [1]: 14.8 nM
Activity (Rattus norvegicus [13]): Active
Activity (Rattus norvegicus [14]): Active
Ratio Ki (Bos taurus [4]): 0.89
Activity (Homo sapiens [15]): > 80%

CCOC(=O)c1ncn2c1CN=C(c1cccc([N+](=O)[O-])c1)c1cc(F)ccc1-2
Activity (Bos taurus [12]): > 80%
Activity (Mus musculus [16]): 14.6
Activity (Mus musculus [17]): 8.6
Time (Mus musculus [18]): 21.9 min
Activity (Mus musculus [19]): 5.4
Time (Mus musculus [20]): 177.8 min
Time (Mus musculus [21]): 22.5 min
Time (Mus musculus [22]): 16 s
Time (Mus musculus [23]): 6.8 min
Time (Mus musculus [24]): 6.1 min
Activity (Mus musculus [25]): 2.7
Ki [2]: 9.7 nM
Time (Mus musculus [26]): 55.7 s
Time (Mus musculus [27]): 132 s
Time (Mus musculus [28]): 169.3 s
Time (Mus musculus [29]): 17.9 s
Time (Mus musculus [6]): 177.8 min
Activity (Mus musculus [30]): 2.1
Ratio Ki (Homo sapiens [3]): 1.2
Time (Mus musculus [31]): 39.8 min
Activity (Mus musculus [32]): 2.3
Time (Mus musculus [33]): 7.3 min
Time (Mus musculus [34]): 118.2 min
Activity (Mus musculus [35]): 5.1
Time (Mus musculus [36]): 13.5 min
Time (Mus musculus [37]): 76.5 s
Activity (Mus musculus [38]): 123.7
Activity (Mus musculus [39]): 2.2
Activity (Mus musculus [40]): 5.6
Ki [1]: 4.4 nM
Activity (Rattus norvegicus [13]): Active
Time (Mus musculus [41]): 23.6 min
Time (Mus musculus [9]): 6.8 min
Time (Mus musculus [42]): 88.7 s
Time (Mus musculus [43]): 181.2 s
Activity (Rattus norvegicus [14]): Active
Ratio Ki (Bos taurus [4]): 1.19
Activity (Homo sapiens [15]): > 80%
Activity (Mus musculus [44]): 4.4
Time (Mus musculus [45]): 19.3 min
Time (Mus musculus [46]): 186.8 s
Time (Mus musculus [47]): 18.7 min
Time (Mus musculus [48]): 18.3 s
